The term fraction unbound denotes free concentration divided by total concentration. The IC50 is the concentration that inhibits the measured activity by half. Broadly, the clearance is the volume of plasma or blood freed of the substance per unit of time. One may read the solubility as the dissolved amount per volume that the medium holds. A high value points to a readily soluble substance. One may read the logD as the decadic logarithm of the distribution of all forms, ionised or not, between an organic phase and buffer at a given pH. Higher therefore signals higher lipophilicity.

In brackets after ≈: the same amount, converted by molar mass.

The test system of one data set is Haemophilus influenzae. Put plainly: Antimicrobial activity against Haemophilus influenzae by broth microdilution/CLSI method. The settings on record: Haemophilus influenzae; read-out: MIC. It is filed as functional. In general terms: In broth dilution the organism is exposed to a series of concentrations in liquid medium.
The nature of data set [1]: Percentage unbound in human plasma. The data set is classed as ADME, cell-free.
Data set [2] relates to Escherichia coli. Put plainly: Antimicrobial activity against wild-type Escherichia coli Eco523 by broth microdilution/CLSI method. The following applies: Escherichia coli, Eco523; read-out: MIC. The data set is classed as functional.
A further data set deals with Streptococcus pneumoniae. Put plainly: Antibacterial activity against Streptococcus pneumoniae by broth microdilution/CLSI method. The data set is classed as functional. The following applies: Streptococcus pneumoniae; read-out: MIC.
Another data set addresses DNA gyrase subunit B (Staphylococcus aureus, UniProt P0A0K8). Put plainly: Inhibition of ATPase activity of Staphylococcus aureus GyrB. The procedure, abridged:
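IC50 was determined against S. aureus GyrB in the routine screening assay. The enzyme concentration limits resolution below 10 nM.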

The subject of the next data set is Streptococcus pyogenes. Put plainly: Antimicrobial activity against Streptococcus pyogenes by broth microdilution/CLSI method. The data set is classed as functional.
A short description of data set [3]: Clearance in rat at 10 mg/kg, iv. Further details: dose 10 mg/kg, route intravenous. The following applies: in vivo. It is filed as ADME, organism-based.
A further data set deals with Moraxella catarrhalis. Put plainly: Antimicrobial activity against Moraxella catarrhalis by broth microdilution/CLSI method. It is filed as functional. The following applies: Moraxella catarrhalis; read-out: MIC.
Data set [4] in a line: Ratio of MIC for methicillin, quinolone-resistant Staphylococcus aureus to fraction unbound in human plasma. It is filed as ADME.
In data set [5] the test system is Staphylococcus aureus. The experiment in a line: Antimicrobial activity against methicillin-sensitive Staphylococcus aureus by broth microdilution/CLSI method. The settings on record: Staphylococcus aureus; read-out: MIC. The data set is classed as functional.
The subject of data set [6] is Staphylococcus aureus. Put plainly: Antimicrobial activity against methicillin, quinolone-resistant Staphylococcus aureus by broth microdilution/CLSI method. The data set is classed as functional. The following applies: Staphylococcus aureus; read-out: MIC.
The test system of data set [7] is Escherichia coli. Put plainly: Antimicrobial activity against Escherichia coli tolC- by broth microdilution/CLSI method. The data set is classed as functional. The following applies: Escherichia coli; read-out: MIC.
The nature of data set [8]: Solubility of the compound. The data set is classed as physicochemical.
Data set [9] in a line: Octanol-phosphate buffer distribution coefficient, log D of the compound at pH 7.4 by shake flask method. It is filed as physicochemical.

Chain of DNA gyrase subunit B (P0A0K8 whole entry): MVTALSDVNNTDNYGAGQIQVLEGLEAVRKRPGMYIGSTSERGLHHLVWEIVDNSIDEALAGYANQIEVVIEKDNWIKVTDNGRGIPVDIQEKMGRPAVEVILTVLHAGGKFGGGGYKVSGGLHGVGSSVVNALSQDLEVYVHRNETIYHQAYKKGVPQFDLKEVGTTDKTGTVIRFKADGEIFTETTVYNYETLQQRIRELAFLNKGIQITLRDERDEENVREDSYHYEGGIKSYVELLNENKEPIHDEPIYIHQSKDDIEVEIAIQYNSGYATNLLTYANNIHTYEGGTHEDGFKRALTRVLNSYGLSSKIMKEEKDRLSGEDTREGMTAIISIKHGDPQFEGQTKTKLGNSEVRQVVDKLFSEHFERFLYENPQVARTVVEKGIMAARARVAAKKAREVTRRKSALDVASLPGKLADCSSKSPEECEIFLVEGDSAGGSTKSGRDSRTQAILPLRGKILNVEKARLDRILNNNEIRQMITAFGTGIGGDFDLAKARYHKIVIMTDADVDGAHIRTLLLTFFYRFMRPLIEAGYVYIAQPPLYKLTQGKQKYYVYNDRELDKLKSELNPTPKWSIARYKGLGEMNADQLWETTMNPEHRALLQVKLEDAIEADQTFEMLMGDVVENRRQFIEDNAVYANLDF

As to `COc1ccnc(-c2nc(N3CC[C@@H](NC(=O)c4[nH]c(C)c(Cl)c4Cl)[C@@H](OC)C3)sc2C(=O)O)n1`, the MIC in the data set on Haemophilus influenzae was 0.25 µg/mL (≈ 0.462 µM); in the data set with Escherichia coli [2] it was 16 µg/mL (≈ 29.6 µM); in the data set on Streptococcus pneumoniae, less than 0.06 µg/mL; in the data set with Streptococcus pyogenes, less than 0.06 µg/mL; with Moraxella catarrhalis, less than 0.06 µg/mL; with Staphylococcus aureus [5], less than 0.06 µg/mL. Moreover, in data set [1], the unbound share (fraction unbound) came out at 0.036. Moreover, the 50% inhibitory concentration (IC50) at DNA gyrase subunit B was less than 10 nM. The clearance in data set [3] stood at 6.3 mL/min/kg. Besides, in data set [4], the Ratio came to 1.75.

`CO[C@H]1CN(c2nc(C(F)F)c(C(=O)O)s2)CC[C@H]1NC(=O)c1[nH]c(C)c(Cl)c1Cl`: the MIC in the data set on Haemophilus influenzae is 1 µg/mL (≈ 2.07 µM); with Escherichia coli [2], more than 8 µg/mL; in the data set on Streptococcus pneumoniae, 0.063 µg/mL (≈ 0.13 µM); in the data set on Staphylococcus aureus [6], 2 µg/mL (≈ 4.14 µM); against Streptococcus pyogenes it was 0.13 µg/mL (≈ 0.269 µM); in the data set on Escherichia coli [7] it was 0.5 µg/mL (≈ 1.03 µM). Also, the MIC with Moraxella catarrhalis turned out to be 0.063 µg/mL (≈ 0.13 µM); in the data set with Staphylococcus aureus [5], 2 µg/mL (≈ 4.14 µM). In addition, the concentration for half-maximal inhibition (IC50) against DNA gyrase subunit B was less than 10 nM. Moreover, the concentration in solution in data set [8] (solubility) was 690 µM (≈ 333 µg/mL). In data set [3], this molecule came in with a clearance of 70 mL/min/kg. The molecule also had a logD in data set [9] of 0.52.

In the case of `CO[C@H]1CN(c2nc(C(=O)NC[C@H](C)OC)c(C(=O)O)s2)CC[C@H]1NC(=O)c1[nH]c(C)c(Cl)c1Cl`, the MIC in the data set with Haemophilus influenzae is 0.13 µg/mL (≈ 0.237 µM); with Escherichia coli [2], more than 8 µg/mL; in the data set with Streptococcus pneumoniae, 0.016 µg/mL (≈ 0.0292 µM); with Staphylococcus aureus [6], 0.031 µg/mL (≈ 0.0565 µM); against Streptococcus pyogenes, less than 0.008 µg/mL; with Escherichia coli [7], 0.5 µg/mL (≈ 0.912 µM). Besides, the MIC in the data set with Moraxella catarrhalis is less than 0.008 µg/mL; in the data set on Staphylococcus aureus [5], 0.031 µg/mL (≈ 0.0565 µM). In data set [1], this molecule displayed an unbound share (fraction unbound) of 0.027. Further, on DNA gyrase subunit B, the IC50 was less than 10 nM. The same molecule gave a clearance in data set [3] of 13 mL/min/kg. Also, the Ratio in [4] is reported as 1.1.

With `CO[C@H]1CN(c2nc(-c3cncnc3)c(C(=O)O)s2)CC[C@H]1NC(=O)c1[nH]c(C)c(Cl)c1Cl`, the MIC in the data set on Haemophilus influenzae is 1.6 µg/mL (≈ 3.13 µM); in the data set with Escherichia coli [2], more than 100 µg/mL; with Streptococcus pneumoniae it was less than 0.1 µg/mL; with Staphylococcus aureus [6], 3.2 µg/mL (≈ 6.26 µM); in the data set on Streptococcus pyogenes, 0.4 µg/mL (≈ 0.782 µM); with Escherichia coli [7], 0.8 µg/mL (≈ 1.56 µM). Moreover, the MIC in the data set with Moraxella catarrhalis was found to be 0.4 µg/mL (≈ 0.782 µM); in the data set on Staphylococcus aureus [5] it was 3.2 µg/mL (≈ 6.26 µM). Also, in data set [1], the fraction unbound came out at 0.011. Besides, the IC50 against DNA gyrase subunit B is less than 10 nM. The molecule also came in with a solubility in data set [8] of 260 µM (≈ 133 µg/mL). The Ratio in data set [4] was 290. For the same molecule, the pH-dependent lipophilicity (logD) in data set [9] came to 0.35.

Consider `COc1cc(OC)nc(-c2nc(N3CC[C@@H](NC(=O)c4[nH]c(C)c(Cl)c4Cl)[C@@H](OC)C3)sc2C(=O)O)n1`, for which the MIC in the data set on Haemophilus influenzae amounted to 0.25 µg/mL (≈ 0.437 µM); in the data set on Escherichia coli [2], 32 µg/mL (≈ 56 µM); in the data set with Streptococcus pneumoniae it was 0.016 µg/mL (≈ 0.028 µM); in the data set with Staphylococcus aureus [6], 0.05 µg/mL (≈ 0.0875 µM); with Streptococcus pyogenes, 0.016 µg/mL (≈ 0.028 µM); with Escherichia coli [7] it was 1 µg/mL (≈ 1.75 µM). For the same molecule, the results for the MIC in the data set on Moraxella catarrhalis and in the data set with Staphylococcus aureus [5] were 0.016 µg/mL (≈ 0.028 µM) and 0.025 µg/mL (≈ 0.0437 µM), respectively. In addition, the fraction unbound in data set [1] is 0.036. Besides, the IC50 against DNA gyrase subunit B was less than 10 nM. Besides, the clearance in data set [3] was 6.3 mL/min/kg. Besides, in [4], the Ratio was found to be 1.4. This molecule displayed a logD in [9] of 1.7.

Consider `CO[C@H]1CN(c2nc(-c3cn(C)cn3)c(C(=O)O)s2)CC[C@H]1NC(=O)c1[nH]c(C)c(Cl)c1Cl`, for which the MIC in the data set with Haemophilus influenzae is 2 µg/mL (≈ 3.9 µM); in the data set on Escherichia coli [2], 16 µg/mL (≈ 31.2 µM); in the data set on Streptococcus pneumoniae, less than 0.06 µg/mL; with Staphylococcus aureus [6], 0.13 µg/mL (≈ 0.253 µM); against Streptococcus pyogenes it was less than 0.06 µg/mL; in the data set on Escherichia coli [7] it was less than 0.06 µg/mL. The MIC in the data set with Moraxella catarrhalis is less than 0.06 µg/mL; with Staphylococcus aureus [5], 0.13 µg/mL (≈ 0.253 µM). The molecule also had a fraction unbound in data set [1] of 0.019. This molecule also yielded a half-inhibitory concentration (IC50) at DNA gyrase subunit B of less than 10 nM. In data set [8], this molecule came in with a solubility of 3 µM (≈ 1.54 µg/mL). The Ratio in [4] is reported as 6.8. Further, in data set [9], the logD stood at 2.5.

Regarding `CO[C@H]1CN(c2nc(C(=O)NCCN3CCOCC3)c(C(=O)O)s2)CC[C@H]1NC(=O)c1[nH]c(C)c(Cl)c1Cl`, the MIC with Haemophilus influenzae is 0.25 µg/mL (≈ 0.424 µM); in the data set on Escherichia coli [2] it was more than 8 µg/mL; with Streptococcus pneumoniae it was 0.031 µg/mL (≈ 0.0526 µM); with Staphylococcus aureus [6], 0.5 µg/mL (≈ 0.848 µM); in the data set on Streptococcus pyogenes, 0.031 µg/mL (≈ 0.0526 µM); in the data set with Escherichia coli [7], 0.25 µg/mL (≈ 0.424 µM). For the same molecule, the MIC in the data set on Moraxella catarrhalis turned out to be 0.031 µg/mL (≈ 0.0526 µM); in the data set on Staphylococcus aureus [5] it was 0.25 µg/mL (≈ 0.424 µM). In data set [1], this molecule displayed an unbound share (fraction unbound) of 0.054. For the same molecule, the IC50 on DNA gyrase subunit B is less than 10 nM. Further, the solubility in [8] was more than 1000 µM. In addition, the Ratio in data set [4] came to 9.2. In addition, the logD in [9] came to 1.

(Values after ChEMBL document CHEMBL3352173, “Optimization of pyrrolamide topoisomerase II inhibitors toward identification of an antibacterial clinical candidate (AZD5099)” (J Med Chem, 2014).)
